Assay outcomes from PubChem BioAssay.
Many of the other results were omitted from the sample, so hits are more common in it than they were.
CHOP inhibitor = inhibitors of CHOP induction in ER stress response | CHO-K1 CHOP-promoter luciferase, tunicamycin-induced, 15-18 h | inhibition, % at 10 µM | actives 3.8% (n = 220,000);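 active = compounds that reduced the stress-induced luciferase reporter signal by more than about 70% of percent inhibition, limit read from the data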
UPR CHOP act = activators of apoptotic arm of unfolded protein response (CHOP). actives 0.34% (n = 330,000). activation, % at 10 µM. CHO-CHOP luciferase reporter, UPR activation, luminescence; percent of tunicamycin response over DMSO baseline;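 active = at 10 µM dose, activation of 40% or more, normalized to positive control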
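System: CHO CHOP reporter cells. Amount: 500 cells per well. Buffer or medium: F12 medium, 10% FBS. Compound dosing: one dose, 10 µM in 0.5% DMSO. Incubation: 6 h compound exposure at 37 °C after overnight seeding. Technique: Steady-Glo luciferase luminescence. Benchmarks: tunicamycin and DMSO controls.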
Dynein transport = dynein cargo transport inhibition; 3617.4 mouse cells, GR-EGFP nuclear translocation imaging; test concentration mostly 20 µM; stimulated with dexamethasone, 1 µM; active compounds read low; z-score, hits read low; actives 0.47% (n = 220,000); AID 1381;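 active = plate z-score of nuclear minus cytoplasmic receptor signal below a set negative limit, without overly bright fluorescence or cell loss, cut at about -3.5 in these data, passing the limit was not always enough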;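 also: z-score of nuclear minus cytoplasmic ring GR-EGFP intensity difference per well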
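Medium: Induction medium lacking tetracycline, stripped serum | Probe or stimulus: 1.0 µM final dexamethasone stimulus | Schedule: 48 h induction, then 1 h compound, then 30 min agonist, 37 °C | Signal: Automated 10x imaging of fixed Hoechst-stained cells | Evaluation: Per-cell GR-EGFP intensity, nucleus versus surrounding cytoplasmic ring, well-averaged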
Beta2AR agonist = human beta-2 adrenergic receptor agonism by FAP; P07550; Am2.2-beta2AR cells, FAP receptor internalization, flow cytometry; response, % (concentration not given with the values); actives 0.43% (n = 340,000); AID 504454;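 active = response above a set limit, near 3 SD of response in nonfluorescent compounds, cut at about 42% in these data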
Target sequence (P07550 whole entry, looked up): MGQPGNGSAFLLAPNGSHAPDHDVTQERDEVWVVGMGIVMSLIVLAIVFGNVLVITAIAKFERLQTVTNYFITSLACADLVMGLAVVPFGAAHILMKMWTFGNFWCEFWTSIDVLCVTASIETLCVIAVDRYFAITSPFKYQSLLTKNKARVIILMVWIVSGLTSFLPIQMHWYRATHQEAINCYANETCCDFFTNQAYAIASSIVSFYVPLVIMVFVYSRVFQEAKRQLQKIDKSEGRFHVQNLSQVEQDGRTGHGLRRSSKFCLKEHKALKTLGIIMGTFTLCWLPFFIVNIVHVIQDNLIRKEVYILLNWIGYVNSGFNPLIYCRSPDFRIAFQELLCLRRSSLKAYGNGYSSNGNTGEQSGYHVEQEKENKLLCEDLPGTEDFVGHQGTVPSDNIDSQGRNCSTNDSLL
XBP1 UPR activ = activators of adaptive arm of unfolded protein response (XBP1). CHO-XBP1 luciferase reporter, IRE1-XBP1 UPR activation, luminescence; percent of tunicamycin response, DMSO as zero. activation, % at 20 µM. actives 0.33% (n = 330,000);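 active = versus positive control, 20 µM dose yields 30% or more activation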
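Signal: luciferase luminescence; Assay system: CHO-XBP1 luciferase reporter cells; Amount: one thousand reporter cells per well; Dosing: 20 µM single concentration, DMSO 1%; Benchmarks: high control tunicamycin 10 µg/mL final, low control DMSO vehicle only; Schedule: 6 h compound exposure at 37 °C, 5% CO2; Evaluation: percent activation relative to tunicamycin reference.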
pCIP destab = p/CIP protein destabilization. Q05BA5. F442A p/CIP-EGFP cells, EGFP fluorescence, 16 h. decrease of EGFP signal, % at 10 µM. actives 0.01% (n = 290,000);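 active = EGFP signal decrease of at least 30% at 10 µM or well 3 SD below plate mean, unless failing retest; inactive = the rest, including hits failing retest or dose response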
Numbers stand for hits; . = inactive; / = not tested or not shown.

SMILES | CHOP inhibitor | UPR CHOP act | Dynein transport | Beta2AR agonist | XBP1 UPR activ | pCIP destab
CCOc1ccc(NC(=O)CSc2nc(C3CC3)nc3ccccc23)cc1 | 95.8 | . | . | . | . | .
COc1cc(C(=O)O/N=C2\C=CC(=O)C=C2C)cc(OC)c1OC | 94 | . | . | . | . | .
COc1ccc(C(=O)Cn2cc([N+](=O)[O-])nc2C)cc1 | / | . | / | . | . | .
CCOc1ccc(C(=O)N[C@H](C(=O)Nc2cccc(S(=O)(=O)N3CCCCC3)c2)C(C)C)cc1 | 85 | . | . | . | . | .
O=C(NCC12CC3CC(CC(C3)C1)C2)c1cc2n(n1)C(C(F)(F)F)CC(c1ccco1)N2 (stereo unspecified) | 102 | . | . | . | . | .
Cn1c(CNC(=O)CNC(=O)Cc2ccc(F)cc2)cc(=O)n(C)c1=O | / | . | / | . | . | .
CC[N+]1(CC(O)COC2CC(C)CC(C)(C)C2)CCOCC1 (stereo unspecified) | . | . | . | . | . | .
Cc1cccc(-c2nsc(SCC(=O)Nc3nccs3)n2)c1 | 87.4 | . | . | . | . | .
C=CCn1c(=O)c(C(=O)Nc2ccccc2C)c(O)c2ccccc21 | / | . | / | . | . | .
Cc1ccc(C(=O)NC(=S)NNC(=O)COc2ccccc2C)cc1 | 103 | . | . | . | . | .
COc1cc(CNC(=O)c2ccc3oc(C(C)C)nc3c2)cc(OC)c1 | / | . | / | . | . | .
Cc1sc2ncnc(N3CCC(C(=O)NNC(=O)COc4ccc(Cl)cc4)CC3)c2c1C | / | / | / | . | / | /
COCCOc1ccc(C(F)(F)F)cc1Nc1nc2ccccc2o1 | 87.5 | . | . | . | . | .
O=C(CSc1nnnn1-c1ccc(F)cc1)Nc1nc2ccccc2s1 | 70.2 | . | . | . | . | .
CCOC(=O)N=Nc1c(O)n(CC(=O)OC)c2ccccc12 | . | . | . | . | . | .
CCCOc1ccc2cc(-c3ccccn3)c(=O)oc2c1 | 71 | . | . | . | . | .
Cc1ccc(/C=N/Nc2cccc(C(=O)O)c2)s1 | 80 | . | . | . | . | .
Cc1cccnc1NC(=O)CCNC(=O)c1ccc(Br)cc1 | / | . | / | . | . | .
CCn1c(CNc2cccc(Cl)c2)nnc1SCC(=O)OC1CCCCC1 | 71.9 | . | . | . | . | .
O=C(c1ccc(Cl)cc1)C(CN1CCCCC1)c1ccccc1 (stereo unspecified) | / | 203 | / | . | . | .
O=c1oc2cc(OCc3c(F)cccc3Cl)ccc2cc1-c1ccccn1 | . | . | . | . | . | /
C=CCOc1cccc(C(=O)/C=C2/C(=O)Nc3ccccc32)c1 | / | 85.6 | / | 78.5 | . | .
CCN(CC)C(=O)[C@H]1CC(CC(=O)NC(C)(C)C)C(=O)N2CCc3c([nH]c4ccccc34)[C@]12C (stereo partly specified) | / | . | / | . | . | /
Cc1cccc(CSC(Nc2ccc(F)cc2)=C(C#N)C#N)c1 | . | . | . | . | . | .
Cc1cc(C)cc(NCc2cc(=O)oc3cc(-c4ccccc4)c(O)cc23)c1 | 103 | . | . | . | . | .
SMILES | CHOP inhibitor | UPR CHOP act | Dynein transport | Beta2AR agonist | XBP1 UPR activ | pCIP destab
CC(NC(=O)CN1C(=O)NC(Cc2ccccc2)(Cc2ccccc2)C1=O)C12CC3CC(CC(C3)C1)C2 (stereo unspecified) | 84 | . | . | . | . | .
O=[N+]([O-])c1ccc(-c2cnc(SC(c3ccccc3)c3ccccc3)[nH]2)cc1 | 73 | . | . | . | . | .
Cc1nnc(SCC(=O)NC2CCCCC2)n1N | / | . | / | . | . | /
Cc1ccc(/C=C/C(=O)c2ccc(C)cc2)cc1 | . | . | . | . | . | .
CCCNc1nc(Nc2ccc(C)cc2)nc(N2CCCC2)n1 | 70 | . | . | . | . | .
COc1ccc(C(=O)/C=C/Sc2nc3ccccc3o2)cc1 | 82 | . | . | . | . | .
CCOC(=O)c1sc(NC(=O)c2cccc(S(=O)(=O)N3CCc4ccccc43)c2)c(C#N)c1C | 95 | . | . | . | . | .
COc1ccc(OC)c(S(=O)(=O)Nc2cc3c4c(c2)C(C)C(=O)N4CCC3)c1 (stereo unspecified) | / | . | / | . | . | /
CCCCNC(=S)N(C)/N=C/c1ccccc1F | 77.2 | . | . | . | . | .
N#CC1(NC(=O)CSc2nc3ccc([N+](=O)[O-])cc3s2)CCCCC1 | / | . | / | . | . | /
Cc1ccc(OCC(=O)NNC(=S)NC(=O)C(C)(C)C)c(Br)c1 | 92 | . | . | . | . | .
COc1ccc(OCC(=O)N(C)Cc2ccccc2)cc1 | . | . | . | . | . | .
CC(C)c1cc(C(=O)N2CCN(C(c3ccccc3)c3ccccc3)CC2)no1 | 82 | . | . | . | . | .
O=C(CCC(=O)c1ccc(F)cc1)Nc1cccc(Br)c1 | / | . | / | . | . | .
O=C(NCc1ccco1)c1ccccc1Nc1ccc(F)cc1 | . | . | . | . | . | .
Cc1ccnc(NC(=O)C(Cc2ccccc2)NC(=O)c2ccccc2)c1 (stereo unspecified) | / | . | / | . | . | /
CCc1sc(C(=O)Nc2ncccc2O)cc1C | / | . | / | . | . | .
COc1ccc(CCNC(=S)NC(=O)c2cc(OC)c(OC)c(OC)c2)cc1OC | . | . | . | . | . | .
CC1(C)CC(NS(=O)(=O)c2ccc(C(C)(C)C)cc2)CC(C)(C)N1 | / | . | / | . | . | .
COc1ccc(C(CCNC(C)c2ccccc2)C(C)C)cc1 (stereo unspecified) | . | . | . | . | . | .
OCc1cn(-c2ccccc2)nc1-c1ccco1 | . | . | . | . | . | .
COc1cc(C2C(C#N)=C(N)Oc3cc(N)ccc32)cc(OC)c1OC (stereo unspecified) | . | . | . | 50.5 | . | .
CCN(CCNC(=O)Nc1ccc(Cl)cc1)c1ccccc1 | 75 | . | . | . | . | .
O=C1Nc2ccccc2C12OCC(COc1ccc(Cl)cc1)O2 (stereo unspecified) | 80 | . | . | . | . | .
O=C(Cc1cccc(C(F)(F)F)c1)NCc1cccnc1 | / | . | / | . | . | .
COc1cc(/C=C2/CC/C(=C/c3ccc(O)c(OC)c3)C2=O)ccc1O | . | . | . | . | . | .
Cc1ccc(/C=N/Nc2ccc(C(=O)O)cc2)s1 | 75 | . | . | . | . | .
COc1cc(/C=C2\SC(=O)N(c3cccc(Cl)c3)C2=O)cc([N+](=O)[O-])c1O | 105 | . | . | . | . | .
Cc1ccc(C2C(C#N)=C(N)Oc3cc4c(cc32)OCO4)cc1 (stereo unspecified) | . | . | . | . | . | .
